# Results published in PubChem BioAssay AID652286 (Sanford-Burnham Center for Chemical Genomics, 2013).
# pIC50: −log10 of the molar value. Several values for one entry are separate records, joined by “and”; a condition that tells them apart may be missing. Equal values may be shown once. Activity calls are given as the source filed them.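 The calls were made as follows: active = compounds halving thioesterase enzyme activity at 20 µM or lower; inactive = the rest.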
# Molecular target: Fatty acid synthase (Homo sapiens) (UniProt P49327)
# Test: FAS thioesterase domain inhibitors, SAR follow-up, biochemical, kinetic fluorescence, OMFH substrate, round 2, powder samples (AID 652286)
# Details: recombinant FAS-TE, OMFH fluorogenic substrate
# Method in brief: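 Assay system: FAS thioesterase domain enzyme; Input: 0.9 µM FAS-TE; Buffer or medium: 100 mM Tris-HCl pH 7.5, 50 mM NaCl, 500 mM sarcosine, TCEP, Brij35; Timing: 10-min read interval, room temperature; Technique: kinetic fluorescence intensity, excitation 480 nm, emission 540 nm.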
# Chain of Fatty acid synthase (Homo sapiens) (P49327 whole entry, looked up, the tested form may be a part): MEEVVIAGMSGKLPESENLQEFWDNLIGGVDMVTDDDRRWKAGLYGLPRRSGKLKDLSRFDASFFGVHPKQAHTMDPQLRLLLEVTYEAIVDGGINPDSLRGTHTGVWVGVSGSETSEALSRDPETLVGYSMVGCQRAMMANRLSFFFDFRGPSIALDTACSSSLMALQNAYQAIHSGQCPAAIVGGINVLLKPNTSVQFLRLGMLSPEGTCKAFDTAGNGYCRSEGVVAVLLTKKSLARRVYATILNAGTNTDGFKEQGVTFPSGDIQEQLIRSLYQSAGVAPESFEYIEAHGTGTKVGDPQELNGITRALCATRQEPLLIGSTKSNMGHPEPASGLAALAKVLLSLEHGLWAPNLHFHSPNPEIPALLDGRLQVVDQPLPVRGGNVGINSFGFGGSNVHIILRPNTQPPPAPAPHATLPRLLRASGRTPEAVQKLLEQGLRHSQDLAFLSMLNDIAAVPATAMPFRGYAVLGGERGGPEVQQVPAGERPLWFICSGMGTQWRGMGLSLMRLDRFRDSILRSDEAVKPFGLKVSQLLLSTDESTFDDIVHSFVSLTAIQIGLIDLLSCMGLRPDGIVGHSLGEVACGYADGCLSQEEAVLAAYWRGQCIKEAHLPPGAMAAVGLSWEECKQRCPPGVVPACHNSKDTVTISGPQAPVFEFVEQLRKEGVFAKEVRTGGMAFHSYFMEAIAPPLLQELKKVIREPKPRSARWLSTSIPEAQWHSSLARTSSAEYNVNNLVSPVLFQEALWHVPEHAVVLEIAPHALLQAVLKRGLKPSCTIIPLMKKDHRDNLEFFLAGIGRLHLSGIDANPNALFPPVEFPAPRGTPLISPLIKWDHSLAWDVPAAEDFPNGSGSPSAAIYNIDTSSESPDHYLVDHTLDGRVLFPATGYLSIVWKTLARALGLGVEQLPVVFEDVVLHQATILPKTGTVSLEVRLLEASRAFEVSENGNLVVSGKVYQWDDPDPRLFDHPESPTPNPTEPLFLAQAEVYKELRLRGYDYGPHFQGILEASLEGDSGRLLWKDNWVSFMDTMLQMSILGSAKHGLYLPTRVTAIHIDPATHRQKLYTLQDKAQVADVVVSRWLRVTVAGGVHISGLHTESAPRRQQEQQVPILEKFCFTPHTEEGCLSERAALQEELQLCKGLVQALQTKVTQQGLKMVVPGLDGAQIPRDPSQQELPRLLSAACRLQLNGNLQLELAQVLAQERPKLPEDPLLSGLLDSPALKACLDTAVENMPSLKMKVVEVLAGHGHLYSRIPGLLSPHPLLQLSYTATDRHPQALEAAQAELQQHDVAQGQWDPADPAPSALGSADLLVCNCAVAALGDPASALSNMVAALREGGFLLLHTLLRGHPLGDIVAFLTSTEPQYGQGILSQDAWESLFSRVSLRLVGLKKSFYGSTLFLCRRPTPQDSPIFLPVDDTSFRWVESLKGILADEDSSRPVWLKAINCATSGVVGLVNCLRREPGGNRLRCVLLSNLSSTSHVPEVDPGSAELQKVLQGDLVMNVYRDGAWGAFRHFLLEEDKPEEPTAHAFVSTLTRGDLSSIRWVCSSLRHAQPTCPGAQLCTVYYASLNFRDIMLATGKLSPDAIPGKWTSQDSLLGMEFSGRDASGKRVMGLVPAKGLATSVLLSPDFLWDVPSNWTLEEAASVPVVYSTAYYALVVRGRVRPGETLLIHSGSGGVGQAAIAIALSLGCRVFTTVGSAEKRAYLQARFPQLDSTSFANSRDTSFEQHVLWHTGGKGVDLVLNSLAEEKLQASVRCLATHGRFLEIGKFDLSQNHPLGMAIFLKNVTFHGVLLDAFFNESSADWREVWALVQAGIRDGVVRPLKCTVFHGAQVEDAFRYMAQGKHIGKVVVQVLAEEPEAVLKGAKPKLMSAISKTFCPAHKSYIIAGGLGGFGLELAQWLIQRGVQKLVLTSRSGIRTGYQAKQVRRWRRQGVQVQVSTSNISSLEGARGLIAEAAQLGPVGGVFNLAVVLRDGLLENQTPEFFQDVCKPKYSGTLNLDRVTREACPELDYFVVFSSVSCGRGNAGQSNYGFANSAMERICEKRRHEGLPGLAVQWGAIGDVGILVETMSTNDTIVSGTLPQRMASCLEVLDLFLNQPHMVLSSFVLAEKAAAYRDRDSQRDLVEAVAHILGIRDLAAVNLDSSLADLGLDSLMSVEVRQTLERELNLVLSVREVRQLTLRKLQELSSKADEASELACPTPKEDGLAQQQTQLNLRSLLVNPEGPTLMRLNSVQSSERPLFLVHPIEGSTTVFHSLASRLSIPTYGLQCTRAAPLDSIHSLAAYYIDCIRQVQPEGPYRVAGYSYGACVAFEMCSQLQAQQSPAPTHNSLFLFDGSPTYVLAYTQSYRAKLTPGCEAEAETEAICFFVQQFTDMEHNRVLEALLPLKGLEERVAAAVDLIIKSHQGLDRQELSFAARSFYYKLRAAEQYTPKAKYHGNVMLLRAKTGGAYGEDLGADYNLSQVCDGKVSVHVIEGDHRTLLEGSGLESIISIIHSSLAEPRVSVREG
SMILES,pIC50,IC50
CCC(C)C(=O)Nc1nc(-c2ccc(S(=O)(=O)N3CCCCC3C)cc2)cs1 (stereo not drawn),6.56,–
CCCCC(=O)Nc1nc(-c2ccc(S(=O)(=O)N3CCCCC3C)cc2)cs1 (stereo not drawn),6.45,–
CCCCCCC(=O)Nc1nc(-c2ccc(S(=O)(=O)N(CC)CC)cc2)cs1,5.85,–
CC(C)CC(=O)Nc1nc(-c2ccc(S(=O)(=O)N3CCCC3)cc2)cs1,5.79,–
CCCCCCC(=O)Nc1nc(-c2ccc(S(=O)(=O)N3CCC(C)CC3)cc2)cs1,5.23,–
CC(C)CC(=O)Nc1nc(-c2ccc(S(=O)(=O)N3CCC(C)CC3)cc2)cs1,–,inactive
CC1CCN(S(=O)(=O)c2ccc(-c3csc(NC(=O)C(C)C)n3)cc2)CC1,6.31,–
CCC(CC)C(=O)Nc1nc(-c2ccc(S(=O)(=O)N3CCCC3)cc2)cs1,6.60,–
CCCCCC(=O)Nc1nc(-c2ccc(S(=O)(=O)N3CCCC3)cc2)cs1,6.86,–
CCCCCCC(=O)Nc1nc(-c2ccc(S(=O)(=O)N3CCCCC3C)cc2)cs1 (stereo not drawn),5.35,–
Cn1c(SCC(=O)Nc2ncc(C(F)(F)F)cc2Cl)nnc1-c1ccc(Cl)cc1,6.17,–
CN(Cc1ccc(C(C)(C)C)cc1)C(=O)Cc1ccc(S(=O)(=O)N2CCOCC2)s1,6.44,–
CCCCCC(=O)Nc1nc(-c2ccc(S(=O)(=O)N3CCC(C)CC3)cc2)cs1,6.12,–
CCC(C)C(=O)Nc1nc(-c2ccc(S(=O)(=O)N3CCCC3)cc2)cs1 (stereo not drawn),6.85,–
CCCCCC(=O)Nc1nc(-c2ccc(S(=O)(=O)N(CC)CC)cc2)cs1,6.72,–
CCCCCCCCCCC[C@H](C[C@@H]1OC(=O)[C@H]1CCCCCC)OC(=O)[C@@H](NC=O)C(C)C,6.91,–
CCC(C)C(=O)Nc1nc(-c2ccc(S(=O)(=O)N3CCC(C)CC3)cc2)cs1 (stereo not drawn),6.39,–
CCCCCC(=O)Nc1nc(-c2ccc(S(=O)(=O)N3CCCCC3C)cc2)cs1 (stereo not drawn),6.26,–
CCCCCCC(=O)Nc1nc(-c2ccc(S(=O)(=O)N3CCCC3)cc2)cs1,6.06,–
CCC(CC)C(=O)Nc1nc(-c2ccc(S(=O)(=O)N(CC)CC)cc2)cs1,6.46,–
CCC(C)C(=O)Nc1nc(-c2ccc(S(=O)(=O)N(CC)CC)cc2)cs1 (stereo not drawn),5.97 and 6.82,–
CCC(CC)C(=O)Nc1nc(-c2ccc(S(=O)(=O)N3CCC(C)CC3)cc2)cs1,5.74,–
CCCCC(=O)Nc1nc(-c2ccc(S(=O)(=O)N3CCOCC3)cc2)cs1,6.70,–
